ChEMBL document CHEMBL4219091, “Pharmacophore requirements for HIV-1 reverse transcriptase inhibitors that selectively "Freeze" the pre-translocated complex during the polymerization catalytic cycle” (Bioorg Med Chem, 2018)
Active and inactive are the calls of the source. No cut-off for these calls is given here.

Tests used:
[1] = target: T1, Human immunodeficiency virus type 1 reverse transcriptase (Human immunodeficiency virus 1, UniProt Q72547); assay: Inhibition of HIV1 reverse transcriptase p66/p51 polymerase using PPT57 DNA/Cy5-labeled PPT24 as template/primer preincubated for 10 mins followed by dNTP addition measured after 5 mins by bromophenol blue staining based phosphor imaging analysis
Summary of the method: (§1)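 Gel-based DNA synthesis: PPT57 DNA template (3-fold molar excess) heat-annealed to 50 nM 5'-Cy5-labeled PPT24 primer; 200 nM RT in 50 mM Tris-HCl pH 7.8, 50 mM NaCl, 6 mM MgCl2. Started with 0.5 mM each dNTP, 5 min, 12% denaturing gel.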

[2] = target: Human immunodeficiency virus type 1 reverse transcriptase (Human immunodeficiency virus 1) (UniProt Q72547); assay: (§2) Inhibition of HIV1 reverse transcriptase p66/p51 assessed as freezing of template-primer-enzyme complex at pretranslocated stage using 5'-radiolabeled PBS36c DNA/5'-TTCTGACTAAAAGGGTCTGAGGGAT-3 as template/primer preincubated for 10 mins followed by Fe2+ addition by site-specific foot printing assay
Summary of the method: (§3)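 Fe2+ chemical footprinting: 50 nM 5'-radiolabeled PBS36c DNA template annealed to 150 nM primer, incubated with 750 nM HIV-1 RT in 120 mM sodium cacodylate (pH 7), 20 mM NaCl, 6 mM MgCl2. Compound added at fixed or increasing concentrations, 10 min preincubation at 37 °C. Screening at fixed concentration, 10 µM or 100 µM depending on compound.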

[3] = target: T1, Human immunodeficiency virus type 1 reverse transcriptase; assay: Inhibition of HIV1 reverse transcriptase p66/p51 RNase H preincubated for 10 mins followed by PBS-22dpol/radiolabeled PBS-14r8d addition measured after 5 mins
Summary of the method: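 Inhibitors titrated up to 250 µM (≤5% final DMSO), 10 min preincubation at 37 °C before reaction start.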

[4] = target: Human immunodeficiency virus type 1 reverse transcriptase (Human immunodeficiency virus 1) (UniProt Q72547); assay: Ratio of IC50 for HIV1 reverse transcriptase p66/p51 RNase H to IC50 for HIV1 reverse transcriptase p66/p51 polymerase
[5] = target: Human immunodeficiency virus type 1 reverse transcriptase (Human immunodeficiency virus 1) (UniProt Q72547); assay: as §2, with “stage at 100 uM” for “stage”; summary of the method: as §3
[6] = target: T1, Human immunodeficiency virus type 1 reverse transcriptase; assay: Inhibition of HIV1 reverse transcriptase p66/p51
Summary of the method: as §1, with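 “MgCl2. Inhibitor titrated up to 250 µM (≤5% final DMSO), 10 min preincubation at 37 °C.” for “MgCl2.”, “gel. IC50 from variable-slope curve fit, ≥3 independent determinations.” for “gel.”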

[7] = target: Human immunodeficiency virus type 1 reverse transcriptase (Human immunodeficiency virus 1) (UniProt Q72547); assay: as §2, with “[…]” for “pretranslocated”, “stage at 10 uM” for “stage”; summary of the method: as §3
[8] = target: Human immunodeficiency virus type 1 reverse transcriptase (Human immunodeficiency virus 1, UniProt Q72547, K65R); assay: Inhibition of HIV1 reverse transcriptase p66/p51 polymerase K65R mutant using PPT57 DNA/Cy5-labeled PPT24 as template/primer preincubated for 10 mins followed by dNTP addition measured after 5 mins by bromophenol blue staining based phosphor imaging analysis
Summary of the method: (§4)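 Template/primer: Cy5-labelled PPT24 primer (50 nM) heat-annealed to a 3-fold molar excess of PPT57 DNA template. Incubated with 200 nM RT in 50 mM Tris-HCl pH 7.8, 50 mM NaCl, 6 mM MgCl2. Inhibitor titrated up to […], with at most 5% final DMSO. Pre-incubated 10 min at 37 °C. Started with 0.5 mM each dNTP, run 5 min, stopped with formamide dye. Products resolved on 12% denaturing PAGE and imaged. Normalized data fitted to a variable-slope log[inhibitor]–response curve to give IC50.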

[9] = target: Human immunodeficiency virus type 1 reverse transcriptase (Human immunodeficiency virus 1, UniProt Q72547, E89K); assay: Inhibition of HIV1 reverse transcriptase p66/p51 polymerase E89K mutant using PPT57 DNA/Cy5-labeled PPT24 as template/primer preincubated for 10 mins followed by dNTP addition measured after 5 mins by bromophenol blue staining based phosphor imaging analysis; summary of the method: as §4
[10] = target: Human immunodeficiency virus type 1 reverse transcriptase (Human immunodeficiency virus 1, UniProt Q72547, M184V); assay: Inhibition of HIV1 reverse transcriptase p66/p51 polymerase M184V mutant using PPT57 DNA/Cy5-labeled PPT24 as template/primer preincubated for 10 mins followed by dNTP addition measured after 5 mins by bromophenol blue staining based phosphor imaging analysis; summary of the method: as §4
[11] = system: Human immunodeficiency virus 1; assay: Ratio of IC50 for HIV1 reverse transcriptase p66/p51 polymerase K65R mutant to IC50 for HIV1 reverse transcriptase p66/p51 polymerase wild type
[12] = system: Human immunodeficiency virus 1; assay: Ratio of IC50 for HIV1 reverse transcriptase p66/p51 polymerase M184V mutant to IC50 for HIV1 reverse transcriptase p66/p51 polymerase wild type
[13] = system: Human immunodeficiency virus 1; assay: Ratio of IC50 for HIV1 reverse transcriptase p66/p51 polymerase E89K mutant to IC50 for HIV1 reverse transcriptase p66/p51 polymerase wild type

## Cc1ccc(-c2nc(O)c(O)c(C(=O)O)n2)cc1Cl
[1]
  IC50: 1.6 µM
[2]
  inhibition: Dose-dependent effect
[3]
  IC50: 25 µM
[4]
  Ratio IC50: > 10

## CC(C)c1ccc(-c2nc(O)c(O)c(C(=O)O)n2)cc1
[1]
  IC50: 22 µM

## CNC(=O)c1nc(-c2ccc(C)c(Br)c2)nc(O)c1O
[1]
  IC50: > 100 µM

## O=C(O)c1nc(-c2ccc(Cl)cc2)[nH]c(=O)c1O
[1]
  IC50: 4.5 µM

## O=C(O)c1nc(-c2ccc(Br)cc2)nc(O)c1O
[1]
  IC50: 2.8 µM

## O=C(O)c1nc(-c2cccc(Cl)c2)nc(O)c1O
[1]
  IC50: 18 µM

## COc1ccc(-c2cnc3ncnc(NCc4nc(O)c(O)c(C(=O)O)n4)c3c2)cc1
[1]
  IC50: 25 µM
[5]
  Active/not active call for freezing the pre-translocated complex: inactive
[3]
  IC50: 1.5 µM

## O=C(O)c1nc(CNc2ncnc3ncc(Br)cc23)nc(O)c1O
[1]
  IC50: 49 µM
[5]
  Active/not active call for freezing the pre-translocated complex: inactive

## Nc1ncnc2c1ncn2CCc1nc(O)c(O)c(C(=O)O)n1
[1]
  IC50: 41 µM

## COC(=O)c1nc(-c2ccc(C)c(Br)c2)nc(O)c1O
[1]
  IC50: > 100 µM

## CSc1nc2ncnc(NCc3nc(O)c(O)c(C(=O)O)n3)c2cc1Br
[1]
  IC50: > 100 µM

## Cc1cccc(-c2nc(O)c(O)c(C(=O)O)n2)c1
[1]
  IC50: 49 µM

## O=C(O)c1nc(Cc2ccc(Cl)cc2)nc(O)c1O
[1]
  IC50: 97 µM

## O=C(Nc1ccc(-c2cccc(NC(P(=O)(O)O)P(=O)(O)O)c2)cc1)C1CC1
[5]
  Active/not active call for freezing the pre-translocated complex: inactive
[6]
  IC50: > 50 µM
[3]
  IC50: 0.8 µM

## O=C(O)c1nc(-c2cccc(-c3ccc(F)c(F)c3)c2)nc(O)c1O
[1]
  IC50: > 100 µM

## O=C(O)c1nc(-c2cccs2)nc(O)c1O
[1]
  IC50: 46 µM

## O=C(O)c1nc(-c2cc(C(F)(F)F)cc(C(F)(F)F)c2)nc(O)c1O
[1]
  IC50: 20 µM
[5]
  Active/not active call for freezing the pre-translocated complex: inactive

## O=C(O)c1nc(-c2cccc(Br)c2)nc(O)c1O
[1]
  IC50: 14 µM
[5]
  Active/not active call for freezing the pre-translocated complex: Active

## O=C(O)c1nc(-c2ccccc2)nc(O)c1O
[1]
  IC50: > 100 µM

## O=P(O)(O)C(Nc1cccc(Br)c1)P(=O)(O)O
[5]
  Active/not active call for freezing the pre-translocated complex: Active

## COc1ccc(-c2cc3c(NCc4nc(O)c(O)c(C(=O)O)n4)ncnc3nc2SC)cc1
[1]
  IC50: 62 µM
[3]
  IC50: 2 µM

## Cc1ccc(-c2nc(O)c(O)c(C(=O)O)n2)cc1
[1]
  IC50: 6.3 µM

## Cn1c2ccccc2c2c1cc(C#N)c(=O)n2-c1ccc([N+](=O)[O-])cc1
[7]
  inhibition: Active

## Cc1ccc(-c2nc(O)c(O)c(C(=O)O)n2)cc1Br
[1]
  IC50: 1.4 to 1.74 µM
[2]
  inhibition: Dose-dependent effect
[3]
  IC50: 23 µM
[8]
  IC50: 1.13 µM
[9]
  IC50: 4.63 µM
[10]
  IC50: 2.79 µM
[4]
  Ratio IC50: > 10
[11]
  Ratio IC50: < 2
[12]
  Ratio IC50: < 2
[13]
  Ratio IC50: 2.7

## Cc1noc(C)c1-c1ccc(-c2nc(O)c(O)c(C(=O)O)n2)cc1
[1]
  IC50: > 100 µM

## O=C(O)c1nc(CNc2ncnc3ncccc23)nc(O)c1O
[1]
  IC50: 65 µM

## Nc1ncnc2c1ncn2Cc1nc(O)c(O)c(C(=O)O)n1
[1]
  IC50: > 100 µM
